Where a chain is given by its changes, count along the chain named.
Legend:
Type in all cases: cell-based
[1] = biological target: T1, wt hRFC (Homo sapiens, UniProt P41440); assay: [3H]MTX transport kinetics
T1 sequence (P41440 1-591): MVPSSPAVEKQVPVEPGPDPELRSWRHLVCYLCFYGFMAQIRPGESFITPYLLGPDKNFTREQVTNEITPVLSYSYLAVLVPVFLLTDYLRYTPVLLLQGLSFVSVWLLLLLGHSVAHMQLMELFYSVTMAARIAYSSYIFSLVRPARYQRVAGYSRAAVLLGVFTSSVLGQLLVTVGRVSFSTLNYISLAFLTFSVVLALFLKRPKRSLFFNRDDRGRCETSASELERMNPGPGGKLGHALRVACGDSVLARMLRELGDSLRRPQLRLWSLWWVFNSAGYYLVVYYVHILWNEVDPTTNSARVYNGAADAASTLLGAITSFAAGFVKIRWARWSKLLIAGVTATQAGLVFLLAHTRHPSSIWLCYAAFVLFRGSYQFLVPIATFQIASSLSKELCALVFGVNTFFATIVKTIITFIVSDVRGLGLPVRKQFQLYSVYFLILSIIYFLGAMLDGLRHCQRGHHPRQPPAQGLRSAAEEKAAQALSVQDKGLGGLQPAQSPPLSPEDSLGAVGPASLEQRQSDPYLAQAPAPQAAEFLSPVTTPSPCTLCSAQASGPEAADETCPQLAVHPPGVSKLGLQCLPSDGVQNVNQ
Outline: (§1)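 Human hRFC-null K500E (K562 subline) cells were electroporated (155 V, 1000 μF) with wt or Ser313-mutant hRFC. Stable clones were selected in soft agar with G418 (1 mg/ml). [3H]MTX uptake was measured over 180 s in HBSS at 37 °C in a shaking water bath and expressed as pmol/mg protein (Lowry). Kt and Vmax came from Lineweaver–Burk plots, with Vmax normalized to densitometric Western blot hRFC levels. Three experiments, means±S.E.M.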

[2] = biological target: T2, S313T hRFC (Homo sapiens, UniProt P41440, S313T); assay: [3H]MTX uptake in transiently transfected R5 HeLa cells; settings: 0.5 μM [3H]MTX, 2 min, 37 °C, normalized to hRFC protein on Western blots
T2 sequence (P41440 1-591 S313T): T1 sequence (P41440 1-591) with S313T

[3] = biological target: T3, S313F hRFC (Ser^313 replaced with phenylalanine) (Homo sapiens, UniProt P41440, S313F); assay: [3H]MTX uptake in transiently transfected R5 HeLa cells
T3 sequence (P41440 1-591 S313F): T1 sequence (P41440 1-591) with S313F
Outline: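 Human R5 HeLa cells (transport-defective) were transiently transfected with Lipofectamine Plus, split at 24 h and assayed 24 h later. Uptake of 0.5 μM [3H]MTX ran for 2 min at 37 °C in HSM buffer (20 mM Hepes, 235 mM sucrose, pH 7.14 with MgO). Uptake was stopped with ice-cold PBS and cells solubilized in 0.5 M NaOH. Values in pmol/mg protein were normalized to HA-blot hRFC levels. Three experiments, means±S.E.M.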

[4] = biological target: T4, S313A hRFC (Homo sapiens, UniProt P41440, S313A); assay: [3H]MTX transport kinetics
T4 sequence (P41440 1-591 S313A): T1 sequence (P41440 1-591) with S313A
Outline: as §1

[5] = K500E stable transfectant, mean±S.E.M., n=3
[6] = Vmax normalized to relative hRFC level on Western blots

Vmax (normalized)/Kt [1]: 2.44
Kt [1, 5]: 1.89 ± 0.43 µM
Normalized Vmax [1, 6]: 4.62±0.37
[3H]MTX transport activity relative to wt hRFC [2]: ~ 8%
MTX transport [3]: abolished
Vmax (normalized)/Kt [4]: 0.18
Kt [4, 5]: 2.26 ± 0.44 µM
Normalized Vmax [4, 6]: 0.41±0.03
SMILES: CN(Cc1cnc2nc(N)nc(N)c2n1)c1ccc(C(=O)N[C@@H](CCC(=O)O)C(=O)O)cc1 [MTX, methotrexate]

Source: article PMC2947195 (Biochemical Journal, 2010)
